Laboratory results taken from ChEMBL document CHEMBL2417451, “Synthesis, antimicrobial and cytotoxic activities of some novel thiazole clubbed 1,3,4-oxadiazoles” (Eur J Med Chem, 2013).
Values after ≈ are worked out from the molar mass of the structure shown.

Experiments:
Aspergillus clavatus = experiment: Antifungal activity against Aspergillus clavatus MTCC 1323 by conventional broth microdilution method; assay type: functional
Summary of the method: (§1)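 Tube broth microdilution. Compounds were diluted in DMSO from a 2000 μg/mL stock. The primary screen used 500, 250 and 200 μg/mL, and actives were retested at 100, 62.5, 50 and 25 μg/mL. Tubes were incubated overnight. MIC was the lowest concentration with no visible growth (at least 99% inhibition). Clear tubes were subcultured overnight at 37 °C.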

Aspergillus niger [1] = experiment: Antifungal activity against Aspergillus niger MTCC 282 by conventional broth microdilution method; assay type: functional; summary of the method: as §1
Candida albicans [2] = experiment: Antifungal activity against Candida albicans MTCC 227 by conventional broth microdilution method; assay type: functional; summary of the method: as §1
Pseudomonas aeruginosa [3] = experiment: Antibacterial activity against Pseudomonas aeruginosa MTCC 1688 by conventional broth microdilution method; assay type: functional; summary of the method: as §1
Escherichia coli [4] = experiment: Antibacterial activity against Escherichia coli MTCC 443 by conventional broth microdilution method; assay type: functional; summary of the method: as §1
Streptococcus pyogenes [5] = experiment: Antibacterial activity against Streptococcus pyogenes MTCC 442 by conventional broth microdilution method; assay type: functional; summary of the method: as §1
Staphylococcus aureus [6] = experiment: Antibacterial activity against Staphylococcus aureus MTCC 96 by conventional broth microdilution method; assay type: functional; summary of the method: as §1
Pseudomonas aeruginosa [7] = experiment: Ratio of chloramphenicol MIC to compound MIC for Pseudomonas aeruginosa MTCC 1688; assay type: functional
Escherichia coli [8] = experiment: Ratio of chloramphenicol MIC to compound MIC for Escherichia coli MTCC 443; assay type: functional
Streptococcus pyogenes [9] = experiment: Ratio of chloramphenicol MIC to compound MIC for Streptococcus pyogenes MTCC 442; assay type: functional
HeLa = experiment: Cytotoxicity against human HeLa cells after 24 hrs by MTT assay; assay type: cell-based
Summary of the method: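 HeLa cells were grown in MEM with 10% FBS, 1% glutamine and gentamicin under humidified 5% CO2. 1.0 × 10^4 cells were exposed to 1–100 μM compound (0.1% DMSO in medium) for 24 h at 37 °C. MTT at 1 mg/mL was added for 5 h at 37 °C, formazan was dissolved in DMSO, and A540 was read. Run in triplicate; IC50 reported.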

Staphylococcus aureus [10] = experiment: Ratio of chloramphenicol MIC to compound MIC for Staphylococcus aureus MTCC 96; assay type: functional
Aspergillus niger [11] = experiment: Ratio of ketoconazole MIC to compound MIC for Aspergillus niger MTCC 282; assay type: functional
Candida albicans [12] = experiment: Ratio of ketoconazole MIC to compound MIC for Candida albicans MTCC 227; assay type: functional

Row | MIC (Aspergillus clavatus) [µg/mL] | MIC (Aspergillus niger [1]) [µg/mL] | MIC (Candida albicans [2]) [µg/mL] | MIC (Pseudomonas aeruginosa [3]) [µg/mL] | MIC (Escherichia coli [4]) [µg/mL] | MIC (Streptococcus pyogenes [5]) [µg/mL] | MIC (Staphylococcus aureus [6]) [µg/mL] | Compound | Ratio (Pseudomonas aeruginosa [7]) | Ratio (Escherichia coli [8]) | Ratio (Streptococcus pyogenes [9]) | IC50 (HeLa) [µM] | Ratio (Staphylococcus aureus [10]) | Ratio (Aspergillus niger [11]) | Ratio (Candida albicans [12])
1 | 500 (≈ 1230 µM) | 500 (≈ 1230 µM) | 250 (≈ 615 µM) | 250 (≈ 615 µM) | 500 (≈ 1230 µM) | 250 (≈ 615 µM) | 100 (≈ 246 µM) | CC(=O)Nc1nc(C)c(-c2nn(CNc3ccccc3[N+](=O)[O-])c(=S)o2)s1 |  |  |  |  |  |  | 
2 | 250 (≈ 666 µM) | 500 (≈ 1330 µM) | 500 (≈ 1330 µM) | 100 (≈ 266 µM) | 250 (≈ 666 µM) | 250 (≈ 666 µM) | 500 (≈ 1330 µM) | CC(=O)Nc1nc(C)c(-c2nn(CNc3ccccc3C)c(=S)o2)s1 |  |  |  |  |  |  | 
3 | 100 (≈ 246 µM) | 250 (≈ 615 µM) | 500 (≈ 1230 µM) | 12.5 (≈ 30.8 µM) | 12.5 (≈ 30.8 µM) | 25 (≈ 61.5 µM) | 25 (≈ 61.5 µM) | CC(=O)Nc1nc(C)c(-c2nn(CNc3ccc([N+](=O)[O-])cc3)c(=S)o2)s1 | 4 | 4 | 2 | 96.5 | 2 |  | 
4 | 62.5 (≈ 160 µM) | 25 (≈ 63.9 µM) | 25 (≈ 63.9 µM) | 500 (≈ 1280 µM) | 500 (≈ 1280 µM) | > 1000 | 500 (≈ 1280 µM) | COc1ccc(NCn2nc(-c3sc(NC(C)=O)nc3C)oc2=S)cc1 |  |  |  | 98.6 |  | 2 | 2
5 | 250 (≈ 639 µM) | 250 (≈ 639 µM) | 500 (≈ 1280 µM) | 250 (≈ 639 µM) | 500 (≈ 1280 µM) | > 1000 | 500 (≈ 1280 µM) | COc1ccccc1NCn1nc(-c2sc(NC(C)=O)nc2C)oc1=S |  |  |  |  |  |  | 
6 | > 1000 | 500 (≈ 1320 µM) | 500 (≈ 1320 µM) | 50 (≈ 132 µM) | 50 (≈ 132 µM) | 100 (≈ 264 µM) | 50 (≈ 132 µM) | CC(=O)Nc1nc(C)c(-c2nn(CNc3cccc(F)c3)c(=S)o2)s1 |  |  |  | > 100 |  |  | 
7 | 250 (≈ 615 µM) | 100 (≈ 246 µM) | 500 (≈ 1230 µM) | 50 (≈ 123 µM) | 50 (≈ 123 µM) | 100 (≈ 246 µM) | 50 (≈ 123 µM) | CC(=O)Nc1nc(C)c(-c2nn(CNc3cccc([N+](=O)[O-])c3)c(=S)o2)s1 |  |  |  | > 100 |  |  | 
8 | 500 (≈ 1330 µM) | 500 (≈ 1330 µM) | 500 (≈ 1330 µM) | 500 (≈ 1330 µM) | 250 (≈ 666 µM) | 500 (≈ 1330 µM) | 500 (≈ 1330 µM) | CC(=O)Nc1nc(C)c(-c2nn(CNc3cccc(C)c3)c(=S)o2)s1 |  |  |  |  |  |  | 
9 | 500 (≈ 1320 µM) | > 1000 | 500 (≈ 1320 µM) | 500 (≈ 1320 µM) | 250 (≈ 659 µM) | 100 (≈ 264 µM) | 250 (≈ 659 µM) | CC(=O)Nc1nc(C)c(-c2nn(CNc3ccccc3F)c(=S)o2)s1 |  |  |  |  |  |  | 
10 | 500 (≈ 1280 µM) | 100 (≈ 255 µM) | 250 (≈ 639 µM) | 500 (≈ 1280 µM) | 500 (≈ 1280 µM) | 500 (≈ 1280 µM) | > 1000 | COc1cccc(NCn2nc(-c3sc(NC(C)=O)nc3C)oc2=S)c1 |  |  |  |  |  |  | 
11 | > 1000 | 500 (≈ 1320 µM) | 500 (≈ 1320 µM) | 12.5 (≈ 32.9 µM) | 12.5 (≈ 32.9 µM) | 25 (≈ 65.9 µM) | 12.5 (≈ 32.9 µM) | CC(=O)Nc1nc(C)c(-c2nn(CNc3ccc(F)cc3)c(=S)o2)s1 | 4 | 4 | 2 | > 100 | 4 |  | 
12 | 250 (≈ 666 µM) | 250 (≈ 666 µM) | 500 (≈ 1330 µM) | > 1000 | 500 (≈ 1330 µM) | > 1000 | 500 (≈ 1330 µM) | CC(=O)Nc1nc(C)c(-c2nn(CNc3ccc(C)cc3)c(=S)o2)s1 |  |  |  |  |  |  | 

Row | Compound | MIC (Aspergillus clavatus) [µg/mL] | MIC (Aspergillus niger [1]) [µg/mL] | MIC (Candida albicans [2]) [µg/mL] | MIC (Pseudomonas aeruginosa [3]) [µg/mL] | MIC (Escherichia coli [4]) [µg/mL] | MIC (Streptococcus pyogenes [5]) [µg/mL] | MIC (Staphylococcus aureus [6]) [µg/mL] | Ratio (Pseudomonas aeruginosa [7]) | Ratio (Escherichia coli [8]) | Ratio (Streptococcus pyogenes [9]) | IC50 (HeLa) [µM] | Ratio (Staphylococcus aureus [10]) | Ratio (Aspergillus niger [11]) | Ratio (Candida albicans [12])
13 | CC(=O)N1CCN(c2ccc(OCC3COC(Cn4ccnc4)(c4ccc(Cl)cc4Cl)O3)cc2)CC1 (stereo unspecified) [KETOCONAZOLE] | 50 (≈ 94.1 µM) | 50 (≈ 94.1 µM) | 50 (≈ 94.1 µM) |  |  |  |  |  |  |  |  |  |  | 
14 | O=C(N[C@H](CO)[C@H](O)c1ccc([N+](=O)[O-])cc1)C(Cl)Cl [CHLORAMPHENICOL] |  |  |  | 50 (≈ 155 µM) | 50 (≈ 155 µM) | 50 (≈ 155 µM) | 50 (≈ 155 µM) |  |  |  |  |  |  | 
